Rows were chosen to be rich in hits. Some 1.7% of all compounds tested hit in one or more screens of this group.
CHRM5 agonist: CHRM5 agonism in calcium assay; P08912; CHO-K1 hM5 cells, Fluo-8 calcium fluorescence; 0% DMSO wells, 100% maximal acetylcholine response; activation, % at 3 µM; 360,000 compounds, 0.19% hits;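 active means activation above the run's mean over test compounds plus 3 SD, cut at about 23% in these data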;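 further: signal is peak over basal fluorescence ratio across the kinetic read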
Target sequence (P08912 whole entry, looked up): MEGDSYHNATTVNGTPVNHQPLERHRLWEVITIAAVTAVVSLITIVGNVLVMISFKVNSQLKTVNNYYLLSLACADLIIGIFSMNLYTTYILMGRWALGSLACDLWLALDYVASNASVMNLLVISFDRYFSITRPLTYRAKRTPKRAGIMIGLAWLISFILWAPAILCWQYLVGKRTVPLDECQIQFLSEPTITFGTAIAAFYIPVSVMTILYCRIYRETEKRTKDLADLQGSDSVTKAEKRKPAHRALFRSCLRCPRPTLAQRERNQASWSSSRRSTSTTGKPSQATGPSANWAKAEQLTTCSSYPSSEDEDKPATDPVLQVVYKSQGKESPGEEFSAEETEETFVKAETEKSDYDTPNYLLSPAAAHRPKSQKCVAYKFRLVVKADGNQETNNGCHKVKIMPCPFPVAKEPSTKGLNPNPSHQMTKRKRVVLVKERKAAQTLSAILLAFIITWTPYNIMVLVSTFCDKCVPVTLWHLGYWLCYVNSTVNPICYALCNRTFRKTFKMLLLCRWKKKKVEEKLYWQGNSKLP
M1 PAM parental: nonselective activator or artifact in parental CHO-K1 calcium assay; ATP EC20, Fluo-8 calcium fluorescence; 0% at ATP EC20, 100% at ATP max; activation, % at 3 µM; 360,000 compounds, 0.02% hits; AID 602247;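 active means activation above the run cutoff, the mean activation of all test compounds plus 3 SD, cut at about 40% in these data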;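 further: peak over basal fluorescence ratio in a 140 s read after ATP addition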
M5 antag: CHRM5 antagonism in calcium assay. CHO-hM5 cells, Fluo-8 calcium fluorescence, ACh EC80. inhibition, % at 3 µM. 360,000 compounds, 0.59% hits;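 active means inhibition above a per-plate cutoff, the mean of that plate's test compounds plus 3 SD, cut at about 27% in these data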;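 further: 0% = acetylcholine EC80 with DMSO and 100% = DMSO without agonist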
CHO-K1 Ca antag: M1 antagonist counterscreen hit in parental CHO-K1 cells. 360,000 compounds, 0.6% hits. ATP-induced calcium, Fluo-8 fluorescence. inhibition, % at 3 µM;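 active means inhibition above a per-plate cutoff, the plate's mean sample inhibition plus 3 SD, cut at about 24% in these data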;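 further: 0% = DMSO plus EC80 ATP and 100% = DMSO alone without ATP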
M5 PAM: potentiates acetylcholine response at human M5 receptor; P08912; CHO-K1 hM5, Fluo-8 calcium, ACh EC20 PAM; 0% = ACh EC20, 100% = ACh EC100; activation, % at 3 µM; 360,000 compounds, 0.3% hits; AID 624038;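 active means activation above the run cutoff, the mean activation of all test compounds plus 3 SD, cut at about 18% in these data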
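system = human M5 receptor in CHO-K1 cells | compound = one concentration, 3 µM final (nominal) | schedule = Post-acetylcholine fluorescence recording 140 s | signal = Fluo-8 calcium dye fluorescence, kinetic read | benchmarks = low control EC20 acetylcholine (0%), high control EC100 acetylcholine (100%) | repeats = singlicate, one well per test compound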
M1 ag parental: counter-screen for M1 agonists: effect in parental CHO-K1 cells; activation, % at 3 µM; 360,000 compounds, 0.48% hits; AID 602248; Fluo-8 calcium fluorescence; scaled to maximal ATP response, vehicle zero; in the data active means activation above about 15%;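 further: untransfected CHO-K1 host cells lacking M1 receptor as counterscreen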
An asterisk follows results filed as active; . = no result given.

SMILES	CHRM5 agonist	M1 PAM parental	M5 antag	CHO-K1 Ca antag	M5 PAM	M1 ag parental
CCC(=O)N1CCN(c2ccc(NC(=O)c3cc4ccccc4o3)cc2Cl)CC1	1.5	-9.0	18.9	22.6	-16.7	10.0
Cc1nn(C)c(C)c1N1C(=O)c2cccc3c(N)ccc(c23)C1=O	37.5*	-9.9	27.9*	30.8*	-15.0	63.0*
Cc1cc(C)n(-c2ccc(C(C)C)cc2)c(=O)c1C#N	-5.0	27.2	7.7	-8.8	-3.3	0.5
Cc1ccc[n+](CC(=O)Nc2cc(C(F)(F)F)ccc2Cl)c1	-6.7	0.5	-3.0	-14.6	0.7	-0.2
COc1ccc(NS(=O)(=O)c2ccc(-c3cnc(C4CC4)o3)cc2)cc1OC	10.6	-19.1	12.8	23.3	-12.8	15.5*
COc1ccc(NC(=O)/C(Cl)=C(/Cl)S(=O)Cc2ccc(Cl)cc2)cn1 (stereo unspecified)	-0.6	-14.2	22.7	30.5*	-1.7	0.8
C[C@@H]1CN([C@@H](C)CO)C(=O)Cc2cc(NS(=O)(=O)c3cn(C)cn3)ccc2O[C@@H]1CN(C)C(=O)Nc1ccccc1	-1.6	12.2	10.3	-12.3	5.4	0.1
CCOC(=O)c1cc(C#N)c(N2CCN(c3ccc(OC)cc3)CC2)[nH]c1=O	10.8	-2.6	6.0	5.4	25.9*	-0.1
O=C(CNC(=O)c1cnccn1)Nc1ccc(F)c(F)c1F	14.9	-5.9	-12.4	12.1	21.5*	-0.1
Cc1nc(-c2ccccc2)sc1C(N)=O	-2.4	22.1	-1.7	-15.8	2.0	0.3
COC(=O)c1ccc2nc(-c3ccc(Cl)cc3)c(CC3CCCCC3)n2c1	2.9	-3.5	5.9	-5.1	-2.8	0.3
CCOc1cc(C(=O)N2CCCN(C)CC2)cc(OCC)c1OCC	0.6	7.1	2.8	-2.1	-9.2	-0.7
COC(=O)c1ccc(-n2c(C)cc(C(=O)CSc3cccc[n+]3[O-])c2C)cc1	0.3	7.5	-4.6	-2.1	4.2	16.1*
Cn1c(=O)oc2cc(S(=O)(=O)CCC(=O)N3CCN(c4ccccc4F)CC3)ccc21	10.6	-8.8	10.9	-11.3	37.5*	-0.6
CC(C)(C)OC(=O)CNC(=O)c1[nH]cnc1C(=O)NCCCCCNC(=O)OC(C)(C)C	4.1	-1.5	32.4*	-5.3	-38.7	16.6*
CCCCC(CC)C1OCC(C[N+]2(C)CCOCC2)O1 (stereo unspecified)	-7.0	14.2	4.9	-9.3	-11.2	-0.2
COc1ccccc1Cc1c(-c2ccco2)nc2c3ccccc3ccn12	-3.9	3.8	10.3	-15.1	-10.8	0.2
Cc1cc(=O)[nH]c(NN=C2CCC(C(C)(C)C)CC2)n1 (stereo unspecified)	-0.4	17.8	-3.2	-4.9	7.8	19.3*
CN(C)Cc1ccccc1CCc1ccccc1	-17.6	-3.2	29.8*	0.1	-28.9	0.3
COc1ccc(C(=O)NNC(=S)NC(=O)c2ccc(F)cc2)cc1Br	67.6*	-34.8	1.7	17.3	-27.9	66.1*
CN(C)CCCCOc1ccccc1F	-11.8	-6.5	9.3	-19.9	2.0	0.2
COc1ccc2nc(C)cc(Sc3nc4ccccc4s3)c2c1	1.2	11.4	11.2	-0.7	-6.7	28.8*
O=S(=O)(NCCCCCNS(=O)(=O)c1ccccc1)c1ccccc1	5.4	-8.5	6.7	24.1*	-14.9	4.2
CN1CCN(C2Cc3ccc(F)cc3Sc3cc(F)c(Cl)cc32)CC1 (stereo unspecified)	-14.8	-3.6	9.9	6.4	-20.0	0.9
O=C1/C(=C\c2c(NCCOCCO)nc3ccccn3c2=O)SC(=S)N1Cc1ccco1	60.2*	0.3	18.9	11.0	-9.8	20.5*
SMILES	CHRM5 agonist	M1 PAM parental	M5 antag	CHO-K1 Ca antag	M5 PAM	M1 ag parental
O=C(O)CCCn1cc(NC(=O)c2c(F)cccc2F)cn1	-4.3	-3.5	4.0	15.2	-4.0	16.4*
O=[N+]([O-])c1cc(C(F)(F)F)cc([N+](=O)[O-])c1NCCNC(=S)Nc1ccc(Cl)c(Cl)c1	10.1	-15.9	35.5*	27.4*	-24.8	13.2
COc1ccccc1NC(=O)CN(c1ccccc1C)S(C)(=O)=O	0.9	22.7	8.7	-9.6	4.7	1.1
O=C(Nc1ccc(Cl)cc1)N(C1=NCCC1)c1ccc(OC(F)F)cc1	4.8	10.0	27.3*	13.6	-10.7	7.4
O=C1c2ccccc2C(=O)c2cc(N3CCCCC3)ccc21	72.0*	9.1	34.4*	3.7	-13.2	14.6
FC(F)(F)c1cc(Cl)c2nc(-c3ccc(Cl)cc3)c(Cc3ccsc3)n2c1	0.0	-8.6	4.6	30.6*	-5.8	-0.4
Cc1cccc(C)c1NC(=O)C(C1CC1)n1c(-c2ccc(=O)[nH]c2)nc2ccccc21 (stereo unspecified)	1.4	.	-20.9	.	21.0*	.
S=C(Nc1ccccc1)Nc1ccc(OCc2ccccc2)cc1	-0.3	-7.6	0.3	26.2*	0.2	-0.3
O=C(Nc1ccc(Br)cc1)Nc1ccccc1F	2.5	0.8	0.6	2.6	-11.1	5.7
CS/C(=N\N(C)C(N)=O)c1ccccc1	1.0	16.2	1.0	4.3	-1.5	15.2*
Cn1c2ccccc2c2nnc(N/N=C/c3ccc(O)cc3)nc21	-2.9	22.9	10.2	-13.7	-1.5	0.7
Cc1cc(C)c(C(=O)N2CCCC(CNS(=O)(=O)c3cccs3)C2)o1 (stereo unspecified)	-2.7	0.6	-3.6	-13.3	3.3	2.1
COc1ccc(OC)c(NC(=O)c2ccc(NC(C)=O)cc2)c1	0.4	6.5	-3.3	5.1	-0.3	-0.3
Cc1ccc([N+](=O)[O-])c(OCCN2CCCCCC2)c1	-9.8	19.6	0.7	1.3	-6.1	16.2*
Cc1[nH]nc(N)c1-c1ccccc1	-0.4	9.3	9.2	-20.1	0.3	-0.2
CCC(C)(C)n1nnnc1C(c1ccc(C)cc1)N1CCN(C(=O)c2ccco2)CC1 (stereo unspecified)	-7.8	17.6	-10.4	-7.4	35.0*	0.7
NC(=O)c1ccsc1NC(=O)COC(=O)CCOc1ccccc1	9.4	-13.4	15.6	1.9	-32.6	17.3*
CCN(CC(=O)Nc1cc(Cl)ccc1-n1cncn1)Cc1nc2ccccc2c(=O)[nH]1	3.3	5.9	9.4	-9.3	-5.8	2.4
CCCCn1c(-c2ccccc2)cnc1SCC(=O)NCCc1ccc(OC)c(OC)c1	-3.9	3.3	2.6	-7.8	1.5	3.1
COc1ccc(NS(=O)(=O)c2ccc3c(c2)OCCO3)cc1OC	7.8	-1.8	28.8*	36.1*	-13.4	14.1
